Source: PMC3481545 (Biochemistry, 2012)
Numbering of substitutions follows the chain as printed. Numbers in names are those of the source.

B1: BMP-7: Bone Morphogenetic Protein ligand provided by Stryker Biotech; BMPR-II ligand (protein)
chain: STGSKQRSQNRSKTPKNQEALRMANVAENSSSDQRQACKKHELYVSFRDLGWQDWIIAPEGYAAYYCEGECAFPLNSYMNATNHAIVQTLVHFINPETVPKPCCAPTQLNAISVLYFDDSSNVILKKYRNMVVRACGCH
B2: S107P: BMPR-II ECD naturally occurring single-amino-acid-substitution mutant S107P (protein)
chain: ASQNQERLCAFKDPYQQDLGIGESRISHENGTILCSKGSTCYGLWEKSKGDINLVKQGCWSHIGDPQECHYEECVVTTTPPPIQNGTYRFCCCSTDLCNVNFTENFPPPDTTPLSPPHSFNRDET
modifications: left off: TRX, N-terminal, cleaved | His6, C-terminal, state not stated
B3: Y40R: BMPR-II ECD single-amino-acid-substitution mutant Y40R (protein)
chain: B2 chain with Y15R, P82S
modifications: left off: TRX, N-terminal, cleaved | His6, C-terminal, state not stated
B4: Y40Q: BMPR-II ECD single-amino-acid-substitution mutant Y40Q (protein)
chain: B2 chain with Y15Q, P82S
modifications: left off: TRX, N-terminal, cleaved | His6, C-terminal, state not stated
B5: Y40G: BMPR-II ECD single-amino-acid-substitution mutant Y40G (protein)
chain: B2 chain with Y15G, P82S
modifications: left off: TRX, N-terminal, cleaved | His6, C-terminal, state not stated
B6: G47N: BMPR-II ECD naturally occurring single-amino-acid-substitution mutant G47N (protein)
chain: B2 chain with G22N, P82S
modifications: left off: TRX, N-terminal, cleaved | His6, C-terminal, state not stated
B7: Y40P: BMPR-II ECD single-amino-acid-substitution mutant Y40P (protein)
chain: B2 chain with Y15P, P82S
modifications: left off: TRX, N-terminal, cleaved | His6, C-terminal, state not stated
B8: BMPR-II Wild type: human recombinant BMPR-II receptor extracellular domain (ECD), wild type, expressed in E. coli (protein)
chain: B2 chain with P82S
modifications: left off: TRX, N-terminal, cleaved | His6, C-terminal, state not stated
B9: ActR-IIB Wild type: human recombinant ActR-IIB receptor extracellular domain (ECD), wild type, expressed in E. coli (protein, UniProt Q13705 19-137, looked up)
extracellular domain: SGRGEAETRECIYYNANWELERTNQSGLERCEGEQDKRLHCYASWRNSSGTIELVKKGCWLDDFNCYDRQECVATEENPQVYFCCCEGNFCNERFTHLPEAGGPEVTYEPPPTAPTLLT
modifications: extracellular domain

test system: BMP-7-stimulated OC promoter activity in fetal rat calvaria (FRC) cells; assay: Osteocalcin promoter-Luciferase; type: cell-based; details: BMP-7 alone, 6 nM
Procedure, shortened: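 Primary fetal rat calvaria cells were grown in αMEM+10% FBS and transfected with an OC promoter-luciferase plasmid via FuGENE 6 in OPTI medium with 8 U hyaluronidase. After 5 h, fresh medium was added overnight. Cells were then treated 24 h with 6 nM BMP-7, alone or with 20-fold molar excess soluble receptor ECD. Luciferase was read in lysates; mean±SEM of three independent measurements.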

Molecule	Stimulation of OC promoter activity beyond the empty plasmid control [fold]
B1	14

test system: not listed separately; assay: Energy transfer; type: binding; details: value in parenthesis
Procedure, shortened: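 Human receptor ECDs (wild-type, mutants, chimeras) were made as TRX/His-tag fusions in E. coli BL21(DE3), cut with thrombin, and purified by Ni-NTA, gel filtration and C18. Protein was quantified by A280. bis-ANS was diluted from a 10 mM DMF stock into 50 mM Tris-HCl pH 7.5, 150 mM NaCl. Tryptophan was excited at 295 nm, emission read 310–600 nm at 25°C, and K′ derived from energy transfer to bis-ANS, normalized to wild-type.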

Relative K′ of bis-ANS (energy transfer), normalized to wild-type	Molecule
0.9	B2
0.9	B3
1.9	B4
0.6	B5
2.3	B6
1.6	B7
1.0	B8
1.0	B9

test system: not listed separately; assay: bis-ANS fluorescence titration of receptor ECDs; type: binding; details: value in parenthesis
Procedure, shortened: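 Receptor ECDs were expressed in E. coli as TRX/His-tag fusions, thrombin-cleaved, and purified (Ni-NTA, gel filtration, C18), then quantified by A280. bis-ANS was diluted from a 10 mM DMF stock into 50 mM Tris-HCl pH 7.5, 150 mM NaCl and titrated against fixed protein. Peak fluorescence versus dye concentration was fitted to a Hill equation for apparent K′, normalized to wild-type.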

Relative K′ of bis-ANS (Hill Eq.), normalized to wild-type	Molecule
1.0	B2
1.1	B3
2.4	B4
0.3	B5
2.9	B6
1.8	B7
1.0	B8
1.0	B9
